The text below walks through data of ChEMBL document CHEMBL1177700, “Discovery of bishomo(hetero)arylpiperazines as novel multifunctional ligands targeting dopamine D(3) and serotonin 5-HT(1A) and 5-HT(2A) receptors” (J Med Chem, 2010).

Active and inactive are the calls of the source. The rule behind the calls is not given here.

In test [1] the test system is Mus musculus. Briefly: Antipsychotic activity in NMRI mouse assessed as inhibition of PCP-induced locomotor activity at 3 mg/kg, ip administered 30 mins prior to testing measured for 60 mins. More on the design: dose 3 mg/kg. In kind it is functional, organism-based.
The subject of test [2] is Mus musculus. Briefly: Antipsychotic activity in ip dosed NMRI mouse assessed as reduction in spontaneous exploratory locomotor activity administered 30 mins prior to testing measured for 60 mins. The class given is functional.
Test [3] deals with Mus musculus. Briefly: Antipsychotic activity in NMRI mouse assessed as reduction of PCP-induced locomotor activity at 10 mg/kg, ip administered 30 mins prior to testing measured for 60 mins. In kind it is functional, organism-based. More on the design: dose 10 mg/kg.
Test [4] concerns Mus musculus. Briefly: Antipsychotic activity in ip dosed NMRI mouse assessed as reduction in methamphetamine-induced locomotor activity administered 30 mins prior to testing measured for 60 mins. The class given is functional. In short, it runs like this:
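Mice were made hyperactive by methamphetamine pretreatment, then dosed with the compound. Read-out was locomotor hypermotility. Doses ranged from 0.3 to 30 mg/kg.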

In general, ED50 refers to the dose that gives a 50% effect, or the effect in half of the subjects. Take `CN1CCN(C2=Nc3cc(Cl)ccc3Nc3ccccc32)CC1` [CLOZAPINE]: the outcome in the test with Mus musculus [1] and in the test with Mus musculus [3] was Active. Further, the ED50 came to 2.4 mg/kg with Mus musculus [2] and 2.5 mg/kg with Mus musculus [4].
